Source: ChEMBL document CHEMBL1150817, “Annomolin and annocherimolin, new cytotoxic annonaceous acetogenins from Annona cherimolia seeds” (J Nat Prod, 2001)
≈ marks a conversion by molar mass, not a printed value.

What was measured:
MCF7 = assay: Cytotoxicity against human MCF7 cells after 7 days by MTT assay; format: functional
Outline: (§1)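 Seven-day in vitro MTT assay run at the Purdue Cancer Center cell culture laboratory under standard protocols. Cell lines were A-549 lung carcinoma, MCF-7 breast carcinoma, HT-29 colon adenocarcinoma, A-498 kidney carcinoma, PC-3 prostate adenocarcinoma and MIA PaCa-2 pancreatic carcinoma. Adriamycin served as the positive control.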

HT-29 = assay: Cytotoxicity against human HT-29 cells after 7 days by MTT assay; format: functional; outline: as §1
PC-3 = assay: Cytotoxicity against human PC3 cells after 7 days by MTT assay; format: functional; settings: for EC50: Homo sapiens, PC-3, 168 h, read-out: ED50 (the source's name); outline: as §1
A498 = assay: Cytotoxicity against human A498 cells after 7 days by MTT assay; format: functional; settings: for EC50: Homo sapiens, A498, 168 h, read-out: ED50 (the source's name); outline: as §1
MIA PaCa-2 = assay: Cytotoxicity against human MIAPaCa2 cells after 7 days by MTT assay; format: functional; settings: for EC50: Homo sapiens, MIA PaCa-2, 168 h, read-out: ED50 (the source's name); outline: as §1
A549 = assay: Cytotoxicity against human A549 cells after 7 days by MTT assay; format: functional; settings: A549, 168 h, read-out: ED50 (the source's name); outline: as §1
[1] = Toxicity to Artemia salina; format: organism-based; settings: in vivo
Outline: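 Brine shrimp lethality test (BST) on larvae, run routinely on extracts, fractions and isolated compounds during activity-directed fractionation.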

Row | SMILES | EC50 (MCF7; Homo sapiens, MCF7, 168 h, read-out: ED50 (the source's name)) [µg/mL] | EC50 (HT-29; Homo sapiens, HT-29, 168 h, read-out: ED50 (the source's name)) [µg/mL] | EC50 (PC-3) [µg/mL] | EC50 (A498) [µg/mL] | EC50 (MIA PaCa-2) [µg/mL] | EC50 (A549) [µg/mL] | ED50 (MCF7) | ED50 (HT-29) | LC50 [1] [µg/mL] | ED50 (MIA PaCa-2) [×10⁻⁵ ug/ml] | ED50 (PC-3) [×10⁻⁶ ug/ml] | ED50 (A498) [×10⁻⁴ ug/ml]
1 | COc1cccc2c1C(=O)c1c(O)c3c(c(O)c1C2=O)C[C@@](O)(C(=O)CO)C[C@@H]3O[C@H]1C[C@H](N)[C@H](O)[C@H](C)O1 [DOXORUBICIN] | 0.0182 (≈ 0.0335 µM) | 0.0128 (≈ 0.0235 µM) | 0.0502 (≈ 0.0924 µM) | 0.00226 (≈ 0.00416 µM) | 0.00262 (≈ 0.00482 µM) | 0.00113 (≈ 0.00208 µM) |  |  |  |  |  | 
2 | CCCCCCCCCCCC/C=C\CC[C@@H](O)[C@H]1CC[C@H]([C@H](O)CCCC(O)CCCC[C@@H](O)CC2=C[C@H](C)OC2=O)O1 (stereo not given in full) [ANNOCHERIMOLIN] |  |  | 1.02 (≈ 1.64 µM) | 0.153 (≈ 0.246 µM) |  | 1.56 (≈ 2.5 µM) | 4.06 ×10⁻⁶ ug/ml | 2.49 ×10⁻⁶ ug/ml | 0.0058 (≈ 0.00931 µM) | 1.2 |  | 
3 | CCCCCCCCCCCCCC[C@H](O)[C@@H]1CC[C@@H](CCCCC[C@@H](O)[C@H](O)CC[C@@H](O)CC2=C[C@H](C)OC2=O)O1 [ANNOMOLIN] |  |  |  |  | 2.18 (≈ 3.65 µM) | 2.37 (≈ 3.97 µM) | 1.15 ×10⁻⁴ ug/ml | 8.92 ×10⁻⁵ ug/ml | 0.0094 (≈ 0.0157 µM) |  | 5.39 | 6.88
